Results as given in ChEMBL document CHEMBL1142666, “Novel [2',5'-bis-O-(tert-butyldimethylsilyl)-beta-D-ribofuranosyl]- 3'-spiro-5''-(4''-amino-1'',2''-oxathiole-2'',2" -dioxide) derivatives with anti-HIV-1 and anti-human-cytomegalovirus activity” (J Med Chem, 2005).

How the values were obtained:
Conditions in all cases: Homo sapiens
[1] = test system: HEL; test: Minimal cytotoxic concentration required to cause microscopically visible alteration of cell morphology in HEL Cells; assay type: functional
Procedure, shortened: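 Uninfected HEL cells exposed to compound. Minimum cytotoxic concentration is the lowest level giving a microscopically detectable change in cell morphology.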

[2] = test system: HEL; test: Effective concentration required to inhibit HCMV AD-169 in HEL Cells; assay type: functional, cell-based
Procedure, shortened: (§1)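 Confluent HEL cells infected with HCMV at 100 PFU/well. After 1-2 h, residual virus removed and MEM with 2% inactivated FCS added, with compound in duplicate at 5-fold dilution steps. After 7 days at 37 °C in 5% CO2, cells fixed with ethanol and Giemsa-stained; plaques or CPE scored microscopically. IC50 interpolated graphically; mean of two independent experiments.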

[3] = test system: CCRF-CEM; test: Effective concentration required to inhibit HIV-2 ROD in CEM cell culture; assay type: functional, cell-based
Procedure, shortened: (§2)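 CEM cells (4 × 10^5/mL) infected at ~100 CCID50/mL and mixed with compound dilutions. Giant cell formation scored microscopically at day 4. EC50 = concentration inhibiting virus-induced cytopathicity by 50%.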

[4] = test system: HEL; test: Cytostatic concentration required to inhibit HEL cell proliferation; assay type: functional
Procedure, shortened: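 HEL fibroblasts seeded at 5 × 10^3 cells/well and grown 24 h, then given compound in duplicate. After 3 days at 37 °C in 5% CO2, cell number read on a Coulter counter. CC50 = concentration reducing cell growth by 50%.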

[5] = test system: MT4; test: Effective concentration required to inhibit HIV-1 IIIB in MT-4 cell culture; assay type: functional, cell-based
Procedure, shortened: (§3)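 MT-4 cells (3 × 10^5/mL) infected at ~100 CCID50/mL and mixed with compound dilutions. Cytopathicity read by trypan blue exclusion at day 5. EC50 = concentration giving 50% protection against virus-induced loss of viability.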

[6] = test system: MT4; test: Effective concentration required to inhibit HIV-2 ROD in MT-4 cell culture; assay type: functional, cell-based; procedure, shortened: as §3
[7] = test system: MT4; test: Cytostatic concentration required to inhibit MT-4 cell proliferation; assay type: functional
Procedure, shortened: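 Mock-infected MT-4 cells (3 × 10^5/mL) incubated with compound dilutions for 5 days. Viable cells counted by trypan blue exclusion. CC50 = concentration reducing viable MT-4 cell number by 50%.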

[8] = test system: CCRF-CEM; test: Cytostatic concentration required to inhibit CEM cell proliferation; assay type: functional
Procedure, shortened: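 CEM cells, mock-infected, grown with serial compound dilutions for 4 days. CC50 taken as the concentration that inhibits CEM cell proliferation by 50%.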

[9] = test system: HEL; test: Effective concentration required to inhibit HCMV Davis in HEL Cells; assay type: functional, cell-based; procedure, shortened: as §1
[10] = test system: CCRF-CEM; test: Effective concentration required to inhibit HIV-1 IIIB in CEM cell culture; assay type: functional, cell-based; procedure, shortened: as §2

Compound	MCC [1] [µM]	EC50 [2] [µM]	EC50 [3] [µM]	CC50 [4] [µM]	EC50 [5] [µM]	EC50 [6] [µM]	CC50 [7] [µM]	CC50 [8] [µM]	EC50 [9] [µM]	EC50 [10] [µM]
COC(=O)C(=O)NC1=CS(=O)(=O)O[C@@]12[C@@H](CO[Si](C)(C)C(C)(C)C)O[C@@H](n1cc(C)c(=O)n(C)c1=O)[C@@H]2O[Si](C)(C)C(C)(C)C	> 400	253	> 4	> 200	0.08	> 4	10.3	5.57	179	0.06
Cc1cn([C@@H]2O[C@@H]3COC(=O)[C@]3(OS(C)(=O)=O)[C@H]2O)c(=O)[nH]c1=O	≥ 400	179	> 50	36	> 50	> 250	≥ 250	160	164	> 50
Cc1cn([C@@H]2O[C@H](CO[Si](C)(C)C(C)(C)C)[C@@]3(OS(=O)(=O)C=C3NC(=O)C(=O)N3CCC3)[C@H]2O[Si](C)(C)C(C)(C)C)c(=O)n(C)c1=O	65	10	> 10	84.4	0.8	> 50	17.4	21.6	10	0.7
Cc1cn([C@@H]2O[C@H](CO[Si](C)(C)C(C)(C)C)[C@@]3(OS(=O)(=O)C=C3NC(N)=O)[C@H]2O[Si](C)(C)C(C)(C)C)c(=O)n(C)c1=O	16	> 3.2	> 2	11	> 2	> 2	3.7	4.36	2	> 2
CCOC(=O)CN1C(=O)CN(C(=O)NC2=CS(=O)(=O)O[C@@]23[C@@H](CO[Si](C)(C)C(C)(C)C)O[C@@H](n2cc(C)c(=O)n(C)c2=O)[C@@H]3O[Si](C)(C)C(C)(C)C)C1=O	≥ 3.2	0.29	> 2	2.5	0.88	> 2	1.43	1.42	0.32	0.24
CC(=O)NC1=CS(=O)(=O)O[C@@]12[C@@H](CO[Si](C)(C)C(C)(C)C)O[C@@H](n1cc(C)c(=O)n(C)c1=O)[C@@H]2O[Si](C)(C)C(C)(C)C	≥ 80	40	> 25	> 200	> 5	> 5	10.7	25.7	> 16	> 25
COC(=O)CCNC1=CS(=O)(=O)O[C@@]12[C@@H](CO[Si](C)(C)C(C)(C)C)O[C@@H](n1cc(C)c(=O)n(C)c1=O)[C@@H]2O[Si](C)(C)C(C)(C)C	≥ 400	> 400	> 250	94	> 250	> 250	> 250	> 250	> 400	> 250
Cc1cn([C@@H]2O[C@H](CO[Si](C)(C)C(C)(C)C)[C@@]3(OS(=O)(=O)C=C3NC(=O)c3ccccc3)[C@H]2O[Si](C)(C)C(C)(C)C)c(=O)n(C)c1=O	≥ 3.2	1.3	> 5	9.7	> 5	> 5	4.9	4.91	1.2	> 5
Cc1cn([C@@H]2O[C@H](CO[Si](C)(C)C(C)(C)C)[C@@]3(OS(=O)(=O)C=C3NC(=O)NC(=O)c3ccccc3)[C@H]2O[Si](C)(C)C(C)(C)C)c(=O)n(C)c1=O	≥ 80	1.2	> 2	≥ 200	> 2	> 10	3.33	2.29	0.8	> 2
Cc1cn([C@@H]2O[C@H](CO[Si](C)(C)C(C)(C)C)[C@@]3(OS(=O)(=O)C=C3NC(=O)C(=O)O)[C@H]2O[Si](C)(C)C(C)(C)C)c(=O)n(C)c1=O	400	> 80	> 50	146	1.3	> 10	31.1	72.6	36	0.23
Cc1cn([C@@H]2O[C@H](CO[Si](C)(C)C(C)(C)C)[C@@]3(OS(=O)(=O)C=C3NCCC(=O)OCc3ccccc3)[C@H]2O[Si](C)(C)C(C)(C)C)c(=O)n(C)c1=O	≥ 400	> 400	> 250	> 200	> 250	> 250	> 250	> 250	> 400	> 250
Cc1cn([C@@H]2O[C@@H]3COC4(O)CS(=O)(=O)O[C@@]34[C@H]2O[Si](C)(C)C(C)(C)C)c(=O)[nH]c1=O (some centres not stated)	–	–	> 100	–	> 100	> 100	> 100	> 100	–	> 100
Cc1cn([C@@H]2O[C@@H]3COC4(O)CS(=O)(=O)O[C@@]34[C@H]2O)c(=O)[nH]c1=O (some centres not stated)	–	–	> 100	–	> 100	> 100	> 100	> 100	–	> 100
Cc1cn([C@@H]2O[C@H](CO[Si](C)(C)C(C)(C)C)[C@@]3(OS(=O)(=O)C=C3N)[C@H]2O[Si](C)(C)C(C)(C)C)c(=O)n(C)c1=O	–	–	> 250	–	0.06	> 250	230	–	–	0.04
CCOC(=O)NC(=O)NC1=CS(=O)(=O)O[C@@]12[C@@H](CO[Si](C)(C)C(C)(C)C)O[C@@H](n1cc(C)c(=O)n(C)c1=O)[C@@H]2O[Si](C)(C)C(C)(C)C	16	2.3	> 2	14	> 2	> 2	–	3	1.8	> 2
CCNC(=O)NC1=CS(=O)(=O)O[C@@]12[C@@H](CO[Si](C)(C)C(C)(C)C)O[C@@H](n1cc(C)c(=O)n(C)c1=O)[C@@H]2O[Si](C)(C)C(C)(C)C	≥ 3.2	1.8	> 2	10	> 2	> 2	–	4.26	2	> 2
Cc1cn([C@@H]2O[C@H](CO[Si](C)(C)C(C)(C)C)C3(OS(=O)(=O)C=C3N)[C@H]2O[Si](C)(C)C(C)(C)C)c(=O)[nH]c1=O (some centres not stated)	–	–	> 10	–	–	> 10	12	–	–	–
Cc1cn([C@@H]2O[C@H](CO[Si](C)(C)C(C)(C)C)[C@@]3(OS(=O)(=O)C=C3NCC(=O)OCc3ccccc3)[C@H]2O[Si](C)(C)C(C)(C)C)c(=O)n(C)c1=O	≥ 400	> 400	> 250	> 200	–	> 250	> 250	> 250	> 400	6.7
